Data on one compound can be found in ChEMBL document CHEMBL4422626, “Optimization of novel benzofuro[3,2-b]pyridin-2(1H)-one derivatives as dual inhibitors of BTK and PI3Kδ” (Eur J Med Chem, 2019).

Active and inactive are the calls of the source. The calls are words filed in the database; no cut-off is given here.

Usually IC50 stands for the concentration at which inhibition is half-maximal. A high value points to weaker potency. In general, inhibition refers to the change of the read-out against control, counted positive when it falls.

Experiment [1] concerns the target T1, Tyrosine-protein kinase BTK (Homo sapiens, UniProt Q06187). Nature of the experiment: Inhibition of BTK (unknown origin) by ADP-gloassay.
Experiment [2] deals with T2, Phosphatidylinositol 4,5-bisphosphate 3-kinase catalytic subunit delta isoform (Homo sapiens) (UniProt O00329).
T2 sequence (whole entry): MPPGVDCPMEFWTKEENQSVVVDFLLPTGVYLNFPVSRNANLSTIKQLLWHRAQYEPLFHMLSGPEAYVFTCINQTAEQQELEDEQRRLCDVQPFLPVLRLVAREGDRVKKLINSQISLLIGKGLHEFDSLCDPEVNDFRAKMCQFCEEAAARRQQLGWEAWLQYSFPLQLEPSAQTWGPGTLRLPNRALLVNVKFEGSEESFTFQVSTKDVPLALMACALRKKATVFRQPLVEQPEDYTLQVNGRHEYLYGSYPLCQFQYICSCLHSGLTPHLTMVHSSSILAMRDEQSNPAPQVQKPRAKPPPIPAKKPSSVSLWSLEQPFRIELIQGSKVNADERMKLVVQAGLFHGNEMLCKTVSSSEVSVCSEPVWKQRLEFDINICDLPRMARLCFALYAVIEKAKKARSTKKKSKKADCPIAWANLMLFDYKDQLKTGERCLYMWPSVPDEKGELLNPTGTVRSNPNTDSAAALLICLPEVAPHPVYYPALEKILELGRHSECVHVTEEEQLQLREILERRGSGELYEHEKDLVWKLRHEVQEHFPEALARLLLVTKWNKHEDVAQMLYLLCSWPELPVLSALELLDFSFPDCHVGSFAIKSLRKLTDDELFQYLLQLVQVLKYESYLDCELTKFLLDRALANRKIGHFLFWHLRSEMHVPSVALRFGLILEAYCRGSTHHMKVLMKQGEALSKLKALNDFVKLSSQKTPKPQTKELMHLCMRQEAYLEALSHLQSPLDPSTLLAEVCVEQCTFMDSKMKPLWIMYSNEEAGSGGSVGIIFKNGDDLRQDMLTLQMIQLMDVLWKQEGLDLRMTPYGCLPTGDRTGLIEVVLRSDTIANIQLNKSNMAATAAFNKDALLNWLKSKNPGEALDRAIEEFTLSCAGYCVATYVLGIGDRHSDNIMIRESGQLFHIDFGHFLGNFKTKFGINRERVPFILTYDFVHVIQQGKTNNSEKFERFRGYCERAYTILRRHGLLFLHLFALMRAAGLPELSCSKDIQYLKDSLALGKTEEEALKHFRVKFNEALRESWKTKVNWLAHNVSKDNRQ
Nature of the experiment: Inhibition of PI3Kdelta (unknown origin) at 200 nM by ADP-gloassay relative to control. The procedure, abridged:
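PI3Kδ was tested with the PI3K-Glo Class I Profiling Kit and a luminescence read-out, following the manufacturer's protocol. Each compound was tested at a single concentration of 200 nM and expressed as percent inhibition versus control.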

Experiment [3] deals with T3, Phosphatidylinositol 4,5-bisphosphate 3-kinase catalytic subunit delta isoform (Homo sapiens, UniProt O00329).
T3 sequence (O00329 whole entry): T2 sequence (whole entry)
Nature of the experiment: Inhibition of PI3Kdelta (unknown origin) by ADP-gloassay. The essentials: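 PI3K isoform activity was measured with the PI3K-Glo Class I Profiling Kit, a luminescent ADP-Glo-type read-out, following the manufacturer's protocol.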
For orientation: ADP-Glo turns the ADP formed in a reaction into a luminescent signal.

The test system of the next experiment is Raji. Nature of the experiment: Antiproliferative activity against human Raji cells after 48 hrs by CCK8 assay. It is filed as functional, cell-based. The essentials: (§1)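 Raji and Ramos cells grown in RPMI1640 or IMDM with 10% FBS, 37 °C, 5% CO2. Seeded at 3000-5000 cells/well and left 12-24 h before dosing. Several compound concentrations given for 48 h. CCK-8 then added for 4 h and OD read at 450 nm. IC50 is the concentration giving 50% cell death versus control, calculated from inhibition ratios.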
On the technique in general: Formazan colour is commonly taken as a measure of viable cells.

Experiment [4] has as its system Ramos. The experiment in a line: Antiproliferative activity against human Ramos cells after 48 hrs by CCK8 assay. Format: functional, cell-based. The essentials:
as §1

The target in experiment [5] is Phosphatidylinositol 4,5-bisphosphate 3-kinase catalytic subunit alpha isoform (Homo sapiens, UniProt P42336). Nature of the experiment: Inhibition of PI3Kalpha (unknown origin) by ADP-gloassay. The essentials: (§2)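 PI3K isoform activity was measured with the PI3K-Glo Class I Profiling Kit, a luminescent ADP-Glo-type read-out, following the manufacturer's protocol. Compounds were tested over 1 nM–5 μM to give IC50 values.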
Chain of Phosphatidylinositol 4,5-bisphosphate 3-kinase catalytic subunit alpha isoform (P42336 whole entry, canonical isoform): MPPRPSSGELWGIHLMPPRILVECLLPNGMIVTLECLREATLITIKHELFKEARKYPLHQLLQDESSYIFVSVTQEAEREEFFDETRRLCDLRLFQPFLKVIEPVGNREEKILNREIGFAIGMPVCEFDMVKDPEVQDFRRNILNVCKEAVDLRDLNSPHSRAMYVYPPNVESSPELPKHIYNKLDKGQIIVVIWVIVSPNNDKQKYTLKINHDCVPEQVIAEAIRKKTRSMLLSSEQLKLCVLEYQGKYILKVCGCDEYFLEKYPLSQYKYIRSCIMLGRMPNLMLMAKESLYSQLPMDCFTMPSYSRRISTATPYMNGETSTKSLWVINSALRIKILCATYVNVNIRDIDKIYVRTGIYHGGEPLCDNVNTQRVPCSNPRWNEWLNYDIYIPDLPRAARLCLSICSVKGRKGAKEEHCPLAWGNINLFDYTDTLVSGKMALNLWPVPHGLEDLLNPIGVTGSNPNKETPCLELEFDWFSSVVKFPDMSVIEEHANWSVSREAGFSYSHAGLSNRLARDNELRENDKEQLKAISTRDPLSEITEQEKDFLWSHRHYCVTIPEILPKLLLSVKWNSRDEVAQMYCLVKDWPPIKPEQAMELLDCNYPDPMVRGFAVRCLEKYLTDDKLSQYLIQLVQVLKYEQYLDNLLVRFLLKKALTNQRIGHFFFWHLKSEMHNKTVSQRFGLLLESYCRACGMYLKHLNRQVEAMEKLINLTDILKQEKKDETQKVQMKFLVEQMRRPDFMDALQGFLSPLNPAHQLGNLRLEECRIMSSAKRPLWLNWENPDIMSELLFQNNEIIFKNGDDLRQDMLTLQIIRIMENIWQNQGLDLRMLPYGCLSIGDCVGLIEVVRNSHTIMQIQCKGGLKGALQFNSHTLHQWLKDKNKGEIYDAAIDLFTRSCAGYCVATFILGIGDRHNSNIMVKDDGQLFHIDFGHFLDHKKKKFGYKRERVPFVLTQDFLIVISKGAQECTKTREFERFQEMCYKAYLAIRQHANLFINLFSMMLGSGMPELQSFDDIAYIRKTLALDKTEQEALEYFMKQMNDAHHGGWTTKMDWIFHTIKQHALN

In experiment [6] the target is Phosphatidylinositol 4,5-bisphosphate 3-kinase catalytic subunit beta isoform (Homo sapiens, UniProt P42338). Nature of the experiment: Inhibition of PI3Kbeta (unknown origin) by ADP-gloassay. The essentials:
as §2

For experiment [7], the target named is Phosphatidylinositol 4,5-bisphosphate 3-kinase catalytic subunit gamma isoform (Homo sapiens, UniProt P48736). The experiment in a line: Inhibition of PI3Kgamma (unknown origin) by ADP-gloassay. The essentials: as §2
Chain of Phosphatidylinositol 4,5-bisphosphate 3-kinase catalytic subunit gamma isoform (P48736 whole entry, canonical isoform): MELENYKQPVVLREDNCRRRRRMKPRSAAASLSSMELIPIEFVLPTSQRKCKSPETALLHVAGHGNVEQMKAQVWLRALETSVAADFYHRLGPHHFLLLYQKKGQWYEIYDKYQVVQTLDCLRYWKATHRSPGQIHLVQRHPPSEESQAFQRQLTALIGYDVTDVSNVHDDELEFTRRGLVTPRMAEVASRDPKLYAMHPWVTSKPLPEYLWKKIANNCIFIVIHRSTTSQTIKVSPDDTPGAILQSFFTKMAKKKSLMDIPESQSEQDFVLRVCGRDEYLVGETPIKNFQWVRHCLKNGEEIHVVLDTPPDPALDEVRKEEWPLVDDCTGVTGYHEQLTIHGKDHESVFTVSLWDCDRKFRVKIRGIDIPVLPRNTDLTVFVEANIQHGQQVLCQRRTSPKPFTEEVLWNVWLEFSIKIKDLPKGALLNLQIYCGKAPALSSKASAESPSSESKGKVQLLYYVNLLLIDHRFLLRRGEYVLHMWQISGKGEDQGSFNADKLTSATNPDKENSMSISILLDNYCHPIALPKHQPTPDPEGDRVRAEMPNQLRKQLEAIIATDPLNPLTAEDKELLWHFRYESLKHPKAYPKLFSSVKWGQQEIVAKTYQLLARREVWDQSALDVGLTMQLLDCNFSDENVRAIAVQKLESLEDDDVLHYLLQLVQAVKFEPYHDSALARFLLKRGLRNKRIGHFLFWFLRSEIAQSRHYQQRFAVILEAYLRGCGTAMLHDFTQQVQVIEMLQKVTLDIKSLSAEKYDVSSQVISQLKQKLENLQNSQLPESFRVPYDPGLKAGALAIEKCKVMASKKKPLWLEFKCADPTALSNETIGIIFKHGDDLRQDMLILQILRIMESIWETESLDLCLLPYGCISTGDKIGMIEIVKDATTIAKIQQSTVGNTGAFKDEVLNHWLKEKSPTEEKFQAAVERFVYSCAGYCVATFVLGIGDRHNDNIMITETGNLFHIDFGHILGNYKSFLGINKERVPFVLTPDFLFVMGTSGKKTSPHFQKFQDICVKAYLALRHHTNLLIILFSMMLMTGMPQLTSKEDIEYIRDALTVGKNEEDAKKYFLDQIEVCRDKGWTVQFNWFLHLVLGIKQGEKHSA
Experiment [8] deals with Serine/threonine-protein kinase mTOR (Homo sapiens, UniProt P42345). Nature of the experiment: Inhibition of mTOR (unknown origin) by ADP-gloassay.
The target of experiment [9] is T2, Phosphatidylinositol 4,5-bisphosphate 3-kinase catalytic subunit delta isoform (Homo sapiens). Nature of the experiment: Inhibition of PI3Kdelta in human Ramos cells assessed as reduction in Akt phosphorylation at Ser473 residues at 0.25 to 4 uM after 4 hrs by Western blot analysis. It is filed as cell-based. The procedure, abridged:
(§3)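 Cells were treated with compound for 4 h, then stimulated or not with anti-human IgM F(ab')2. They were lysed in Tris-Cl pH 6.8/4% SDS/glycerol/β-mercaptoethanol buffer on ice and protein was quantified by BCA. Equal protein was run on 12% SDS-PAGE and transferred to PVDF. Blots were probed with specific primary antibodies overnight at 4 °C and HRP secondaries 1 h at 37 °C, with ECL detection.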
For orientation: Immunoblotting shows a protein as a band on a membrane.

For experiment [10] the target is unchanged. The experiment in a line: Inhibition of PI3Kdelta in human Ramos cells assessed as reduction in mTOR phosphorylation at Ser2481 residues at 0.25 to 4 uM after 4 hrs by Western blot analysis. Format: cell-based. The procedure, abridged:
as §3

The test system of experiment [11] is Ramos. The experiment in a line: Induction of apoptosis in human Ramos cells assessed as early apoptotic cells at 5 uM after 48 hrs by Annexin-V-FITC/propidium iodide staining based flow cytometric analysis (reference value: 1.08%). It is filed as functional.
Experiment [12] deals with Ramos. Nature of the experiment: Induction of apoptosis in human Ramos cells assessed as late apoptotic cells at 5 uM after 48 hrs by Annexin-V-FITC/propidium iodide staining based flow cytometric analysis (reference value: 0.98%). Format: functional.
Experiment [13] deals with Ramos. Nature of the experiment: Induction of apoptosis in human Ramos cells assessed as necrotic cells at 5 uM after 48 hrs by Annexin-V-FITC/propidium iodide staining based flow cytometric analysis (reference value: 1.11%). It is filed as functional.
Experiment [14] concerns Ramos. Nature of the experiment: Induction of apoptosis in human Ramos cells assessed as viable cells at 5 uM after 48 hrs by Annexin-V-FITC/propidium iodide staining based flow cytometric analysis (reference value: 96.83%). It is filed as functional. The following applies: read-out: Activity.
Experiment [15] deals with Ramos. The experiment in a line: Cell cycle arrest in human Ramos cells assessed as accumulation at G0/G1 phase at 5 uM after 48 hrs by propidium iodide staining based flow cytometric analysis (reference value: 24.65%). It is filed as functional.
Experiment [16] deals with Ramos. The experiment in a line: Cell cycle arrest in human Ramos cells assessed as accumulation at S phase at 5 uM after 48 hrs by propidium iodide staining based flow cytometric analysis (reference value: 71.08%). Format: functional.
Experiment [17] relates to Ramos. Nature of the experiment: Cell cycle arrest in human Ramos cells assessed as accumulation at G2/M phase at 5 uM after 48 hrs by propidium iodide staining based flow cytometric analysis (reference value: 4.26%). Format: functional.
The subject of experiment [18] is Ramos. Nature of the experiment: Cell cycle arrest in human Ramos cells assessed as accumulation at apoptotic phase at 5 uM after 48 hrs by propidium iodide staining based flow cytometric analysis (reference value: 5.03%). Format: functional.
The target in experiment [19] is T1, Tyrosine-protein kinase BTK. The following applies: at 200 nM.

T1 sequence (Q06187 whole entry, canonical isoform): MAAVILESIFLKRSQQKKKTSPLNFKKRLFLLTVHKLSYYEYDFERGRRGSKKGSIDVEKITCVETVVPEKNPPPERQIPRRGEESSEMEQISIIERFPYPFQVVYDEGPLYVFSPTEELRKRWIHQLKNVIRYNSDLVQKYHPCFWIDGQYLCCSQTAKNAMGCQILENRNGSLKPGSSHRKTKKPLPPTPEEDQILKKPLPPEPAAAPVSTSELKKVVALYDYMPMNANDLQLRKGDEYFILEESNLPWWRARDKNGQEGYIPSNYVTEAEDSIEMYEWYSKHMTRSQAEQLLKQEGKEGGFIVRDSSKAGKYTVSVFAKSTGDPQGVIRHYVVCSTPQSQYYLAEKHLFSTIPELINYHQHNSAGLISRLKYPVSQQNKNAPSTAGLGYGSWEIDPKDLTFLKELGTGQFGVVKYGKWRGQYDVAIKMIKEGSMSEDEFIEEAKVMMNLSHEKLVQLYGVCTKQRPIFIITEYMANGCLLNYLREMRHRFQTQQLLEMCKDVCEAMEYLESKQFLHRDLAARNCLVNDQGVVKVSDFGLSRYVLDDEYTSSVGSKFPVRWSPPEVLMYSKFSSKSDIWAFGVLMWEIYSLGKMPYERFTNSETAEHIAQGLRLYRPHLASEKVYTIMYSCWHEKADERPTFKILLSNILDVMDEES
Chain of Phosphatidylinositol 4,5-bisphosphate 3-kinase catalytic subunit beta isoform (P42338 whole entry, canonical isoform): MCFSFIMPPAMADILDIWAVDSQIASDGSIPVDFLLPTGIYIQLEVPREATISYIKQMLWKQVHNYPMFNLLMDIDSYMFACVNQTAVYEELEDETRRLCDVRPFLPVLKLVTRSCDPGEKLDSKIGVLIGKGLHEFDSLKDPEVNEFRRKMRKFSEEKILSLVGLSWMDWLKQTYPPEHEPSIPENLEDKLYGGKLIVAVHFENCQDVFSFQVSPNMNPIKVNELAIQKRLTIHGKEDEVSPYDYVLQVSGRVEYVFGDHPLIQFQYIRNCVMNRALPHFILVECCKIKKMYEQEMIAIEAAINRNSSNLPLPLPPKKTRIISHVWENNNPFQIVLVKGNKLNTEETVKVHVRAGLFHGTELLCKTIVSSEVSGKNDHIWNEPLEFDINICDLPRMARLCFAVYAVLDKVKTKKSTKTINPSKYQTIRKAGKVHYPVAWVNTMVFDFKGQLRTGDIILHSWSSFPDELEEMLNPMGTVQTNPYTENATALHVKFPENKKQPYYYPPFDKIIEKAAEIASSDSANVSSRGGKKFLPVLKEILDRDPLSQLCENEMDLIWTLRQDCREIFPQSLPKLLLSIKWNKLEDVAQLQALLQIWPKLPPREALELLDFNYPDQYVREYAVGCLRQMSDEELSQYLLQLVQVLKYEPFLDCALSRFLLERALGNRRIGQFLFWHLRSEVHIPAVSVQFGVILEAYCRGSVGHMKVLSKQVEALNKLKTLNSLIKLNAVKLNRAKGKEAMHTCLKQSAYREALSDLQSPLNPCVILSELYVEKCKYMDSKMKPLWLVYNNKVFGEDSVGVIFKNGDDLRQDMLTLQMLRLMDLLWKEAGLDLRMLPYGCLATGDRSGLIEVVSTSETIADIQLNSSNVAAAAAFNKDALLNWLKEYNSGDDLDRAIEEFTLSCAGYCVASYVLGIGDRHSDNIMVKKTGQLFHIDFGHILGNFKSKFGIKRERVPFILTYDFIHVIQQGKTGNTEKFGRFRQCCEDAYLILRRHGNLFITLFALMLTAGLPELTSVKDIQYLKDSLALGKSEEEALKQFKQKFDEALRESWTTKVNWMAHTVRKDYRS

Consider `C=CC(=O)Nc1cccc(-n2c(=O)ccc3oc4ccc(-c5cccnc5)cc4c32)c1`, for which the IC50 in experiment [1] was 0.074 µM; in experiment [3], 0.17 µM; with Raji it was 2.1 µM; with Ramos [4], 2.65 µM; in experiment [5] it was 0.855 µM; in experiment [6] it was 2.82 µM. Also, the IC50 in experiment [7] was 2.18 µM; in experiment [8], over 10 µM. Further, the inhibition in experiment [2] was 58.1%; in [19] it was 86.8%. Also, the inhibition entry in experiment [9] and in [10] was “Active” each time. The Activity in the experiment on Ramos [11] amounted to 37.62%; in the experiment on Ramos [12], 52.16%; with Ramos [13] it was 0.67%; with Ramos [15], 60.8%; in the experiment on Ramos [16], 34.56%; in the experiment on Ramos [17] it was 4.64%. In addition, in the experiment with Ramos [18], the Activity was 55.36%. For the same compound, in the experiment on Ramos [14], the viability at 5 µM was found to be 9.55%.
